Values after ≈ are worked out from the molar mass of the structure shown.
Assays:
Candida parapsilosis [1] = assay: Antifungal activity against Candida parapsilosis JLC 30275 by broth microdilution method; type: functional; conditions: Lodderomyces parapsilosis
Procedure, shortened: (§1)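 MICs were determined by broth microdilution following NCCLS guidelines (M38-P for filamentous fungi). The panel covered four yeast species and two Aspergillus species, with two strains per species. Itraconazole served as positive control.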

Aspergillus fumigatus [2] = assay: Antifungal activity against Aspergillus fumigatus JLC 30883 by broth microdilution method; type: functional; procedure, shortened: as §1
Pichia kudriavzevii [3] = assay: Antifungal activity against Candida krusei JLC 30386 by broth microdilution method; type: functional; procedure, shortened: as §1
Candida albicans [4] = assay: Antifungal activity against Candida albicans JLC 30364 by broth microdilution method; type: functional; procedure, shortened: as §1
Aspergillus flavus [5] = assay: Antifungal activity against Aspergillus flavus JLC 40437 by broth microdilution method; type: functional; procedure, shortened: as §1
Cryptococcus neoformans [6] = assay: Antifungal activity against Cryptococcus neoformans JLC 50123 by broth microdilution method; type: functional; procedure, shortened: as §1
Pichia kudriavzevii [7] = assay: Antifungal activity against Candida krusei JLC 30366 by broth microdilution method; type: functional; procedure, shortened: as §1
Candida parapsilosis [8] = assay: Antifungal activity against Candida parapsilosis JLC 30365 by broth microdilution method; type: functional; conditions: Lodderomyces parapsilosis; procedure, shortened: as §1
Candida albicans [9] = assay: Antifungal activity against Candida albicans JLC 31374 by broth microdilution method; type: functional; procedure, shortened: as §1
Aspergillus fumigatus [10] = assay: Antifungal activity against Aspergillus fumigatus JLC 30506 by broth microdilution method; type: functional; procedure, shortened: as §1
Aspergillus flavus [11] = assay: Antifungal activity against Aspergillus flavus JLC 30784 by broth microdilution method; type: functional; procedure, shortened: as §1
Cryptococcus neoformans [12] = assay: Antifungal activity against Cryptococcus neoformans JLC 50122 by broth microdilution method; type: functional; procedure, shortened: as §1
[13] = Clearance in rat at 2.5 mg/kg, iv administered as single dose; type: ADME, organism-based; design: dose 2.5 mg/kg, route intravenous; conditions: in vivo
Procedure, shortened: (§2)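 Rats received a single iv dose. Drug levels were measured in plasma. Parameters came from the plasma concentration–time data: AUC over 0–t in ng h/mL, clearance (CL) in L/h/kg, and half-life in h.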

[14] = Solubility of the compound in water at pH 1.2; type: physicochemical
[15] = AUC (0 to t) in rat at 2.5 mg/kg, iv administered as single dose; type: ADME, organism-based; design: dose 2.5 mg/kg, route intravenous; conditions: plasma; procedure, shortened: as §2
Salmonella typhimurium = assay: Mutagenic activity in Salmonella Typhimurium assessed as number of revertants colonies after 48 hrs by Ames test; type: toxicity, organism-based; conditions: salmonella enterica subsp. enterica serovar typhimurium
Procedure, shortened: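 Plate incorporation protocol without S9 mix. About 10^9 bacterial cells in culture medium were mixed with test compound in DMSO and poured onto hardened agar, in triplicate plates. Plates were incubated at 37 °C for 48 h, then revertant colonies were counted and reported as mean ± standard deviation.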

[16] = Half life in rat at 10 mg/kg, po administered as single dose; type: ADME, organism-based; design: dose 10 mg/kg, route oral; conditions: in vivo
Procedure, shortened: (§3)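 Rats received a single dose of compound, either oral (10 mg/kg) or intravenous (10, 5 or 2.5 mg/kg). Plasma levels were followed, and the reported parameters were Cmax, Tmax, AUC0–t, half-life, clearance and bioavailability (F).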

[17] = Oral bioavailability in rat at 10 mg/kg, administered as single dose; type: ADME, organism-based; conditions: in vivo; procedure, shortened: as §3
[18] = Half life in rat at 2.5 mg/kg, iv administered as single dose; type: ADME, organism-based; design: dose 2.5 mg/kg, route intravenous; conditions: in vivo; procedure, shortened: as §2
[19] = AUC (0 to t) in rat at 10 mg/kg, po administered as single dose; type: ADME, organism-based; design: dose 10 mg/kg, route oral; conditions: plasma; procedure, shortened: as §3
[20] = Tmax in rat at 10 mg/kg, po administered as single dose; type: ADME, organism-based; design: dose 10 mg/kg, route oral; conditions: in vivo; procedure, shortened: as §3
[21] = Acute toxicity in po dosed ICR mouse assessed as mortality after 10 days; type: organism-based; conditions: in vivo
Procedure, shortened: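 Single oral dose on day 0 at 100, 144, 207, 299, 430 or 619 mg/kg. Animals were watched continuously for 10 days, recording deaths and signs of toxicity. LD50 was calculated by a modified Kaber method.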

[22] = Cmax in rat at 10 mg/kg, po administered as single dose; type: ADME, organism-based; design: dose 10 mg/kg, route oral; conditions: in vivo; procedure, shortened: as §3
[23] = Clearance in rat at 10 mg/kg, iv administered as single dose; type: ADME, organism-based; design: dose 10 mg/kg, route intravenous; conditions: in vivo; procedure, shortened: as §3
[24] = AUC (0 to t) in rat at 10 mg/kg, iv administered as single dose; type: ADME, organism-based; design: dose 10 mg/kg, route intravenous; conditions: plasma; procedure, shortened: as §3
[25] = Half life in rat at 10 mg/kg, iv administered as single dose; type: ADME, organism-based; design: dose 10 mg/kg, route intravenous; conditions: in vivo; procedure, shortened: as §3

| MIC (Candida parapsilosis [1]) | MIC (Aspergillus fumigatus [2]) | MIC (Pichia kudriavzevii [3]) | MIC (Candida albicans [4]) | MIC (Aspergillus flavus [5]) | MIC (Cryptococcus neoformans [6]) | MIC (Pichia kudriavzevii [7]) | MIC (Candida parapsilosis [8]) | MIC (Candida albicans [9]) | MIC (Aspergillus fumigatus [10]) | MIC (Aspergillus flavus [11]) | MIC (Cryptococcus neoformans [12]) | Compound | half-life [16] | bioavailability [17] | AUC(0-t) [19] | Tmax [20] | Cmax [22] | further results |
| --- | --- | --- | --- | --- | --- | --- | --- | --- | --- | --- | --- | --- | --- | --- | --- | --- | --- | --- |
| 0.5 µg/mL (≈ 0.74 µM) | 1 µg/mL (≈ 1.48 µM) | 0.0625 µg/mL (≈ 0.0925 µM) | 0.0625 µg/mL (≈ 0.0925 µM) | 0.125 µg/mL (≈ 0.185 µM) | 0.0625 µg/mL (≈ 0.0925 µM) | 0.0625 µg/mL (≈ 0.0925 µM) | 0.5 µg/mL (≈ 0.74 µM) | 0.0625 µg/mL (≈ 0.0925 µM) | 1 µg/mL (≈ 1.48 µM) | 0.125 µg/mL (≈ 0.185 µM) | 0.0625 µg/mL (≈ 0.0925 µM) | CC(CO)n1ncn(-c2ccc(N3CCN(c4ccc(OC[C@H]5CO[C@](Cn6cncn6)(c6ccc(F)cc6F)O5)cc4)CC3)cn2)c1=O (stereo not given in full) | – | – | – | – | – | – |
| 0.0156 µg/mL (≈ 0.0236 µM) | 0.5 µg/mL (≈ 0.756 µM) | 0.03 µg/mL (≈ 0.0453 µM) | < 0.0156 µg/mL | 0.03 µg/mL (≈ 0.0453 µM) | < 0.0156 µg/mL | 0.03 µg/mL (≈ 0.0453 µM) | 0.0156 µg/mL (≈ 0.0236 µM) | < 0.0156 µg/mL | 0.5 µg/mL (≈ 0.756 µM) | 0.03 µg/mL (≈ 0.0453 µM) | < 0.0156 µg/mL | O=c1n(-c2ccc(N3CCN(c4ccc(OC[C@H]5CO[C@](Cn6cncn6)(c6ccc(F)cc6F)O5)cc4)CC3)cn2)cnn1CCO | – | – | – | – | – | – |
| < 0.0156 µg/mL | 0.5 µg/mL (≈ 0.725 µM) | < 0.0156 µg/mL | < 0.0156 µg/mL | 0.125 µg/mL (≈ 0.181 µM) | 0.03 µg/mL (≈ 0.0435 µM) | < 0.0156 µg/mL | < 0.0156 µg/mL | < 0.0156 µg/mL | 0.5 µg/mL (≈ 0.725 µM) | 0.125 µg/mL (≈ 0.181 µM) | 0.03 µg/mL (≈ 0.0435 µM) | CC(CO)Cn1ncn(-c2ccc(N3CCN(c4ccc(OC[C@H]5CO[C@](Cn6cncn6)(c6ccc(F)cc6F)O5)cc4)CC3)cn2)c1=O (stereo not given in full) | – | – | – | – | – | – |

| Compound | MIC (Candida parapsilosis [1]) | MIC (Aspergillus fumigatus [2]) | MIC (Pichia kudriavzevii [3]) | MIC (Candida albicans [4]) | MIC (Aspergillus flavus [5]) | MIC (Cryptococcus neoformans [6]) | MIC (Pichia kudriavzevii [7]) | MIC (Candida parapsilosis [8]) | MIC (Candida albicans [9]) | MIC (Aspergillus fumigatus [10]) | MIC (Aspergillus flavus [11]) | MIC (Cryptococcus neoformans [12]) | half-life [16] | bioavailability [17] | AUC(0-t) [19] | Tmax [20] | Cmax [22] | further results |
| --- | --- | --- | --- | --- | --- | --- | --- | --- | --- | --- | --- | --- | --- | --- | --- | --- | --- | --- |
| CC(C)(CO)Cn1ncn(-c2ccc(N3CCN(c4ccc(OC[C@H]5CO[C@](Cn6cncn6)(c6ccc(F)cc6F)O5)cc4)CC3)cn2)c1=O | < 0.0156 µg/mL | 0.03 µg/mL (≈ 0.0426 µM) | < 0.0156 µg/mL | 0.0156 µg/mL (≈ 0.0222 µM) | < 0.0156 µg/mL | < 0.0156 µg/mL | < 0.0156 µg/mL | < 0.0156 µg/mL | 0.0156 µg/mL (≈ 0.0222 µM) | 0.03 µg/mL (≈ 0.0426 µM) | < 0.0156 µg/mL | < 0.0156 µg/mL | 3.41 h | 42.2% | 1900 ng·h/mL | 3 h | 297 ng/mL | clearance [13]: 36.7 mL/min/kg; solubility ([14]; water, read-out: solubility): 190 µg/mL (≈ 270 µM); AUC(0-t) [15]: 1120 ng·h/mL; Activity (Salmonella typhimurium): Non-toxic; half-life [18]: 2.3 h; LD50 at 240 h [21]: 278 mg/kg |
| CCC(C)n1ncn(-c2ccc(N3CCN(c4ccc(OCC5COC(Cn6cncn6)(c6ccc(Cl)cc6Cl)O5)cc4)CC3)cc2)c1=O (stereo not given) [ITRACONAZOLE] | 0.25 µg/mL (≈ 0.354 µM) | 0.25 µg/mL (≈ 0.354 µM) | 0.0625 µg/mL (≈ 0.0886 µM) | 0.125 µg/mL (≈ 0.177 µM) | 0.125 µg/mL (≈ 0.177 µM) | 1 µg/mL (≈ 1.42 µM) | 0.0625 µg/mL (≈ 0.0886 µM) | 0.25 µg/mL (≈ 0.354 µM) | 0.125 µg/mL (≈ 0.177 µM) | 0.25 µg/mL (≈ 0.354 µM) | 0.125 µg/mL (≈ 0.177 µM) | 1 µg/mL (≈ 1.42 µM) | 2.57 h | 8% | 27.5 ng·h/mL | 3 h | 6.28 ng/mL | clearance [23]: 322 mL/min/kg; AUC(0-t) [24]: 343 ng·h/mL; solubility ([14]; buffer): 16 µg/mL (≈ 22.7 µM); half-life [25]: 22 h |

Reference: ChEMBL document CHEMBL1806410, “Design and synthesis of pyridine-substituted itraconazole analogues with improved antifungal activities, water solubility and bioavailability” (Bioorg Med Chem Lett, 2011)
